# According to article PMC11808297 (RSC Advances, 2025):
# Tests used:
# [1] = Metabolic stability in mouse liver microsomes; type: in vitro ADME; conditions: for CLint(liver): NADPH; for Remaining (NCF = 60 min): no co-factor
# Summary of the method: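 CD-1 mouse liver microsomes in 100 mM potassium phosphate buffer, preincubated 10 min at 37 °C with NADPH (1 mM final) or without co-factor. Test compound spiked to 1 μM final; testosterone positive control. Sampled at 5, 15, 30, 45, 60 min, quenched in cold acetonitrile with tolbutamide/labetalol IS, LC-MS/MS. T1/2 and CLint from first-order kinetics.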
# [2] = tested on: human umbilical vein endothelial cells (HUVECs); assay: HUVEC tubular structure formation assay; type: cell-based; conditions: 5 μM, 4 h on Matrigel
# [3] = Stability in simulated intestinal fluid; type: in vitro ADME; conditions: 2 μM, 37 °C, pH 6.8, up to 24 h
# Summary of the method: (§1)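 Test compound at 2 μM final in simulated gastric fluid (NaCl, pepsin, HCl; pH 1.20) or simulated intestinal fluid (KH2PO4, pancreatin; pH 6.8), shaken at 37 °C, 600 rpm. At 0, 1, 2, 6, 24 h quenched with cold acetonitrile containing tolbutamide/labetalol IS, centrifuged 4 °C; remaining compound by LC/MS/MS peak area ratio analyte/IS, C18 column.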
# HEPG2 = assay: Anti-proliferation assay; type: cell-based; conditions: Homo sapiens, HepG2, 48 h, read-out: IC50 against proliferation, HEPG2
# Summary of the method: (§2)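 Cells thawed, grown in RPMI 1640 + 10% FBS at 37 °C, 5% CO2; used in log phase. Seeded 10 000–12000 cells/well, after 4 h test compound added at working concentrations 0.16/0.8/4/20/100 μmol L−1 in complete medium. MTT (5 mg mL−1) added for 4 h, formazan dissolved in DMSO, absorbance at 570 nm.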
# HuH7 = assay: Anti-proliferation assay; type: cell-based; conditions: Homo sapiens, Huh-7, 48 h, read-out: IC50 against proliferation, HuH7
# Summary of the method: as §2
# PLC/PRF/5 = assay: Anti-proliferation assay; type: cell-based; conditions: Homo sapiens, PLC-PRF-5, 48 h, read-out: IC50 against proliferation, PLC/PRF/5
# Summary of the method: as §2
# MDA-MB-231 = assay: Anti-proliferation assay; type: cell-based; conditions: Homo sapiens, MDA-MB-231, 48 h, read-out: IC50 against proliferation, MDA-MB-231
# Summary of the method: as §2
# rat thoracic aorta ring = assay: Rat aortic ring assay; conditions: 5 μM, 9 days
# Summary of the method: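 Thoracic aortas from 8–10 week-old male SD rats, cleaned of fibroadipose tissue, cut into 1 mm rings, embedded between Matrigel layers. Test compound in M199 added; cultured at 37 °C, 5% CO2 for 9 days with medium plus compound renewed every three days. Micro-vessels imaged by inverted microscope at 100×.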
# K562 = assay: Anti-proliferation assay; type: cell-based; conditions: Homo sapiens, K562, 48 h, read-out: IC50 against proliferation, K562
# Summary of the method: as §2
# APN from porcine kidney = molecular target: T1, APN from porcine kidney (Sus scrofa, UniProt P15145); assay: APN inhibition assay; type: biochemical
# T1 sequence (P15145 1-963): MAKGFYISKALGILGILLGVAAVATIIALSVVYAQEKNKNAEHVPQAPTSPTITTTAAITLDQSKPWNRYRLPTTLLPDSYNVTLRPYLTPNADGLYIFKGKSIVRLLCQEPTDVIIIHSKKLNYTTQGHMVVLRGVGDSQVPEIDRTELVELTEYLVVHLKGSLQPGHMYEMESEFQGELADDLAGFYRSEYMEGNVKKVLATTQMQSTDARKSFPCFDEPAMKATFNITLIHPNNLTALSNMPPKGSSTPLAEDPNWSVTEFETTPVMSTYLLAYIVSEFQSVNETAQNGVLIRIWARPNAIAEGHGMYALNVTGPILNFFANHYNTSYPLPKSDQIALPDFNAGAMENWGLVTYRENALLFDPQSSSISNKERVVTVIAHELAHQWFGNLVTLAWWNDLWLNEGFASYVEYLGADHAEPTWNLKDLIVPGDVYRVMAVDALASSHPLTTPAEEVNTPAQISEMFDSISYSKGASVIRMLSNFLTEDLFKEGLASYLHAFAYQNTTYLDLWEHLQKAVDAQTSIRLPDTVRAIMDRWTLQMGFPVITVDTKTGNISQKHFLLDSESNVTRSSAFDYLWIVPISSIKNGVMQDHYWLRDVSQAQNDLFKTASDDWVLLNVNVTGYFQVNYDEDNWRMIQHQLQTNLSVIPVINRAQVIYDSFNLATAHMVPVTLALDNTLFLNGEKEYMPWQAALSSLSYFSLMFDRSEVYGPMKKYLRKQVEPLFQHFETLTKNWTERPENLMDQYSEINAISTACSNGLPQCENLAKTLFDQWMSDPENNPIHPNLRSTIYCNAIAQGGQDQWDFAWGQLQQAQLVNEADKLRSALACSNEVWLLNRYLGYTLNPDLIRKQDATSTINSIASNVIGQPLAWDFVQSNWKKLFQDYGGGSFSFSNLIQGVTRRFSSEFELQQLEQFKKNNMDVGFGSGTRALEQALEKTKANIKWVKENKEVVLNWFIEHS
# HEL = assay: Anti-proliferation assay; type: cell-based; conditions: Homo sapiens, 48 h, read-out: IC50 against proliferation, HEL
# Summary of the method: as §2
# [4] = Stability in simulated gastric fluid; type: in vitro ADME; conditions: 2 μM, 37 °C, pH 1.20, up to 24 h
# Summary of the method: as §1
# [5] = In vivo PK study in Sprague Dawley rats; conditions: male, rat, plasma
# Summary of the method: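 Male SD rats, 180–220 g, acclimatised one week, fasted 12 h. Single dose i.v. infusion (jugular vein cannula sampling) or oral; blood taken predose and to 24 h (i.v. from 0.083 h, oral from 0.25 h). Plasma by centrifugation, stored −20 °C, LC-MS/MS quantitation.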
# [6] = mouse liver microsomes, 1 μM, 60 min
compound,measurement,setting,value
"C[C@]12CC[C@H]3[C@@H](CCC4=CC(=O)CC[C@@]43C)[C@@H]1CC[C@@H]2O [Testosterone, reference compound]",CLint(liver),"[1]; mouse liver microsomes, 1 μM",998.5 mL/min/kg
same,Remaining (NCF = 60 min),[1]; [6],91.0%
"CC(C)C[C@H](NC(=O)NCc1cn(-c2ccccc2C(=O)OCn2cc(F)c(=O)[nH]c2=O)nn1)C(=O)NO [Compound 3, (5-fluoro-2,4-dioxo-3,4-dihydropyrimidin-1(2H)-yl)methyl (S)-2-(4-((3-(1-(hydroxyamino)-4-methyl-1-oxopentan-2-yl)ureido)methyl)-1H-1,2,3-triazol-1-yl)benzoate]",Effect on HUVEC capillary tube formation,[2],could inhibit the capillary tube formation
same,half-life at 1 μM,"[1]; CD-1, mouse, liver microsomes",94.9 min
same,microsomal CLint at 1 μM,"[1]; CD-1, mouse, liver microsomes",14.6 µL/min/mg
same,CLint(liver),"[1]; mouse liver microsomes, 1 μM",57.8 mL/min/kg
same,Remaining (NCF = 60 min),[1]; [6],80.1%
same,Remaining (T = 60 min),"[1]; mouse liver microsomes, 1 μM, with NADPH, 60 min",69.4%
same,Stability in simulated intestinal fluid,[3],slowly cleaved
same,IC50,HEPG2,> 100 µM
same,IC50,HuH7,> 100 µM
same,IC50,PLC/PRF/5,> 100 µM
same,IC50,MDA-MB-231,> 100 µM
same,Effect on micro-vessel growth of rat aortic ring,rat thoracic aorta ring,could prevent the micro-vessel growth
same,IC50,K562,25.6 ± 12.3 µM
same,IC50,APN from porcine kidney,0.5 ± 0.29 µM
same,"APN inhibitory activity, fold more potent than bestatin",APN from porcine kidney; vs positive control bestatin,over 8 fold
same,IC50,HEL,47.2 ± 19.3 µM
same,Stability in simulated gastric fluid,[4],very stable
same,Tmax,"[5]; iv, 10 mg/kg",5 min
same,clearance,"[5]; iv, 10 mg/kg",12.3 mL/min/kg
same,half-life,"[5]; iv, 10 mg/kg",52 ± 23.2 min
same,AUC(0-inf),"[5]; po, 50 mg/kg",510 ± 99.3 ng·h/mL
same,AUC(0-t),"[5]; po, 50 mg/kg",484 ± 119 ng·h/mL
same,Cmax,"[5]; po, 50 mg/kg",337 ± 158 ng/mL
same,Tmax,"[5]; po, 50 mg/kg",25 ± 8.64 min
same,half-life,"[5]; po, 50 mg/kg",266 ± 246 min
"CC(C)C[C@H](NC(=O)[C@@H](O)[C@H](N)Cc1ccccc1)C(=O)O [Bestatin, reference compound]",IC50,HEPG2,> 100 µM
same,IC50,HuH7,> 100 µM
same,IC50,PLC/PRF/5,> 100 µM
same,IC50,MDA-MB-231,> 100 µM
same,IC50,K562,> 100 µM
same,IC50,HEL,> 100 µM
